We go through one compound from ChEMBL document CHEMBL2203081 (Bioorg Med Chem Lett, 2012).

Test [1] has as its target T1, Mitogen-activated protein kinase kinase kinase 7 (Homo sapiens) (UniProt O43318).
T1 sequence (whole entry): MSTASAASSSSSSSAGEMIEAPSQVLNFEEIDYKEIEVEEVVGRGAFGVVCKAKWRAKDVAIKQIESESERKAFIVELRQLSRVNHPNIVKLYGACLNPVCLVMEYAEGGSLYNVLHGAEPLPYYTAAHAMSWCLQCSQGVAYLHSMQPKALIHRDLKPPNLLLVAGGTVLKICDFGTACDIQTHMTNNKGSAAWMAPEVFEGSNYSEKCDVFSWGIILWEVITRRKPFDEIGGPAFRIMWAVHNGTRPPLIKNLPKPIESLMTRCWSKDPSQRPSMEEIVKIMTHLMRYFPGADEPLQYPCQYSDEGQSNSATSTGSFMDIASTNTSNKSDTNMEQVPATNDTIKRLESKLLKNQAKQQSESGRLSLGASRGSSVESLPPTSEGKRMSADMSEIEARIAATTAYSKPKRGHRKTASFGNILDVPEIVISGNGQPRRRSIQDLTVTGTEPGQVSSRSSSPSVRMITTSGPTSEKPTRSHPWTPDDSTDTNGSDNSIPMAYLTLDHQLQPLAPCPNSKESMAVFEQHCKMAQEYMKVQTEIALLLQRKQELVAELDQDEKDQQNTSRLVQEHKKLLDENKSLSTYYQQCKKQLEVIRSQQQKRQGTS
The test is described as follows: Inhibition of TAK1 assessed as residual activity at 10 uM.

For test [2], the target named is BMP-2-inducible protein kinase (Homo sapiens) (UniProt Q9NSY1). The test is described as follows: Inhibition of BIKE assessed as residual activity at 10 uM relative to control.
Test [3] deals with Cyclin-dependent kinase-like 2 (Homo sapiens) (UniProt Q92772). In words: Inhibition of CDKL2 assessed as residual activity at 10 uM relative to control.
Test [4] deals with Receptor-interacting serine/threonine-protein kinase 2 (Homo sapiens) (UniProt O43353). In words: Inhibition of RIPK2 assessed as residual activity at 1 uM.
Chain of Receptor-interacting serine/threonine-protein kinase 2 (Homo sapiens) (O43353 whole entry, canonical isoform): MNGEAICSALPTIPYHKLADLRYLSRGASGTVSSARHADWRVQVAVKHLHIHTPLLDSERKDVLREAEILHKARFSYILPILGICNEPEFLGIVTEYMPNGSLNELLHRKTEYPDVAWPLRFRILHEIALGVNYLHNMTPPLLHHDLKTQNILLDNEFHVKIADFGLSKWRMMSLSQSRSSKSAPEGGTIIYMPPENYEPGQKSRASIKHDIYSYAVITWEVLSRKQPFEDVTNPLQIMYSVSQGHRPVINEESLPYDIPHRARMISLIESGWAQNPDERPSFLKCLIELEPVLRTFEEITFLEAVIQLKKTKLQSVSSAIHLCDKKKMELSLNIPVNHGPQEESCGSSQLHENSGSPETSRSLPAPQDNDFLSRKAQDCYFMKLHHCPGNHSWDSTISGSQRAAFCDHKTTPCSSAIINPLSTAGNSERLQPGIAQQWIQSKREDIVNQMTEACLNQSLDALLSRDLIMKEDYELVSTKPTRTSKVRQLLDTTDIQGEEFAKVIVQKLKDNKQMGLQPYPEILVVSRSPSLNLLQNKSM
Test [5] addresses Casein kinase I isoform delta (Homo sapiens) (UniProt P48730). The test is described as follows: Inhibition of CSNK1D assessed as residual activity at 10 uM relative to control. An outline of the steps:
(§1)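 Competition kinase-binding assay (KINOMEscan) across a non-redundant panel of 329 kinases beyond the radiometric panel; residual binding expressed relative to control.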

The target of test [6] is Protein kinase C iota type (Homo sapiens) (UniProt P41743). In words: Inhibition of PRKCI assessed as residual activity at 10 uM relative to control.
Test [7] deals with Serine/threonine-protein kinase LATS2 (Homo sapiens) (UniProt Q9NRM7). The test is described as follows: Inhibition of LATS2 assessed as residual activity at 10 uM relative to control.
The target of test [8] is Tyrosine-protein kinase receptor UFO (Homo sapiens) (UniProt P30530). In words: Inhibition of AXL assessed as residual activity at 10 uM relative to control.
For test [9], the target named is Serine/threonine-protein kinase WNK1 (Homo sapiens) (UniProt Q9H4A3). The test is described as follows: Inhibition of WNK1 assessed as residual activity at 10 uM relative to control.
Chain of Serine/threonine-protein kinase WNK1 (Homo sapiens) (Q9H4A3 whole entry, looked up): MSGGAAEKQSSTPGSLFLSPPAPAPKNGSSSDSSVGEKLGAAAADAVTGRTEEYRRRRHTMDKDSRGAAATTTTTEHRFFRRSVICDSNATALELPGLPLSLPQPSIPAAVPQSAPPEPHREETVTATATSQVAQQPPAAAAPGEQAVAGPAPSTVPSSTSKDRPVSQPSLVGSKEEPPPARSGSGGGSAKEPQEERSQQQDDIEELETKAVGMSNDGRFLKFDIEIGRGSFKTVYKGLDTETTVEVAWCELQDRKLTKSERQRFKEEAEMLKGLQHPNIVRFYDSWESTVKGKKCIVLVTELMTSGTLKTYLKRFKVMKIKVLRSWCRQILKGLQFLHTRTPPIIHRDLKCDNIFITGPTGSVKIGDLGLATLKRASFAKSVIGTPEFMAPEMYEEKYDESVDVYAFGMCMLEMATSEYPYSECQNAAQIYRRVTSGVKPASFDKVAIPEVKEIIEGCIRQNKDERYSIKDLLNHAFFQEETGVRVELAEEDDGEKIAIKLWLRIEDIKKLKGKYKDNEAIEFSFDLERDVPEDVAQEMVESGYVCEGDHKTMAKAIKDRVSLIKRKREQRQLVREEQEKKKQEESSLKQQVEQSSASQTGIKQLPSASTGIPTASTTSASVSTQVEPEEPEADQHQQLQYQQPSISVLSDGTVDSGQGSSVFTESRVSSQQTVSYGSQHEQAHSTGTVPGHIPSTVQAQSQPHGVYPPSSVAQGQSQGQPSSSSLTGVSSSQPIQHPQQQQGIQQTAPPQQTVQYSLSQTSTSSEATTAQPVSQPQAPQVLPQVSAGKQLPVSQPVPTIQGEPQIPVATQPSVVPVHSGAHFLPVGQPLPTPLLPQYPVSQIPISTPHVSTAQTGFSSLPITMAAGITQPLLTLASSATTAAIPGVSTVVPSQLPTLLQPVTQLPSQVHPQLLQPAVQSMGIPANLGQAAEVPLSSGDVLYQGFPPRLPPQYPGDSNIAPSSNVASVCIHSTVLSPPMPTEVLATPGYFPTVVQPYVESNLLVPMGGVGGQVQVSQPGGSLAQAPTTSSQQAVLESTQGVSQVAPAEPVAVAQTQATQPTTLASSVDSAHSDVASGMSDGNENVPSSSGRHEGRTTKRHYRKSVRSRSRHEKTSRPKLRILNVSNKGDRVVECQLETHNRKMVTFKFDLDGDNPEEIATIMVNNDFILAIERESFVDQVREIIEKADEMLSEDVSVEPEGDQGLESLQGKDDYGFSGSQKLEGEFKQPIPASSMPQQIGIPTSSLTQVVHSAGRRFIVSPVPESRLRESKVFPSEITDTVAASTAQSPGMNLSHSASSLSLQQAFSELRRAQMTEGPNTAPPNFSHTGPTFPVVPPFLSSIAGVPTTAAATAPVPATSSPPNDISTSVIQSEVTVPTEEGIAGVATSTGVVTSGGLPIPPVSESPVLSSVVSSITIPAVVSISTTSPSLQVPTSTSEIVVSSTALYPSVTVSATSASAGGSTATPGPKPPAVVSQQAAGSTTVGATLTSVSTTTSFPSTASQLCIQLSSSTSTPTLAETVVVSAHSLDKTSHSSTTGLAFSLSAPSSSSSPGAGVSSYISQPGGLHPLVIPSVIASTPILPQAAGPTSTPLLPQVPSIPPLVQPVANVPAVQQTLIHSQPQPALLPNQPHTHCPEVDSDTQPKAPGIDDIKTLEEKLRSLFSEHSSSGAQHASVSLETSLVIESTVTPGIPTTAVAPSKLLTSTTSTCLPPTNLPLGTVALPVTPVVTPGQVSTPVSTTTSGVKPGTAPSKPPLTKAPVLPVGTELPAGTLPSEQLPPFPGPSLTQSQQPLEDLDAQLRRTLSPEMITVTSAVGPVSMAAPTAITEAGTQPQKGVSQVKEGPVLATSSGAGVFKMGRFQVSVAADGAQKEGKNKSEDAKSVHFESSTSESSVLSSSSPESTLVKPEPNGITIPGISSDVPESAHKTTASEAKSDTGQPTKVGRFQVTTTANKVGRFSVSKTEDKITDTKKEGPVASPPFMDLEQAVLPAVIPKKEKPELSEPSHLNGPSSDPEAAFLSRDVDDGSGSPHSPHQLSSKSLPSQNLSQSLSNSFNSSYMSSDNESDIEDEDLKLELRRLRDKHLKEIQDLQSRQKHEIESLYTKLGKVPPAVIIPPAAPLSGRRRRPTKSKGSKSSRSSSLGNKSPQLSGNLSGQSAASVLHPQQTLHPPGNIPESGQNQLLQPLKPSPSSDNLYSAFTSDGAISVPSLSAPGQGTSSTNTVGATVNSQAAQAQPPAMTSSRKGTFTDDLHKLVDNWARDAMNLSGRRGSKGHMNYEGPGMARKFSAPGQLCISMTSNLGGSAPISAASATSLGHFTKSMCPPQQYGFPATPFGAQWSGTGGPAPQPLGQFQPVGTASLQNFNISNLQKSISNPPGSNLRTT
Test [10] has the same target. The test is described as follows: Inhibition of WNK1 assessed as residual activity at 1 uM.
Test [11] addresses Serine/threonine-protein kinase 35 (Homo sapiens) (UniProt Q8TDR2). In words: Inhibition of STK35 assessed as residual activity at 10 uM relative to control.
For test [12], the target named is Ephrin type-A receptor 3 (Homo sapiens) (UniProt P29320). The test is described as follows: Inhibition of EPHA3 assessed as residual activity at 10 uM relative to control. In short, it runs like this:
as §1

In test [13] the target is T2, NUAK family SNF1-like kinase 1 (Homo sapiens) (UniProt O60285).
T2 sequence (whole entry): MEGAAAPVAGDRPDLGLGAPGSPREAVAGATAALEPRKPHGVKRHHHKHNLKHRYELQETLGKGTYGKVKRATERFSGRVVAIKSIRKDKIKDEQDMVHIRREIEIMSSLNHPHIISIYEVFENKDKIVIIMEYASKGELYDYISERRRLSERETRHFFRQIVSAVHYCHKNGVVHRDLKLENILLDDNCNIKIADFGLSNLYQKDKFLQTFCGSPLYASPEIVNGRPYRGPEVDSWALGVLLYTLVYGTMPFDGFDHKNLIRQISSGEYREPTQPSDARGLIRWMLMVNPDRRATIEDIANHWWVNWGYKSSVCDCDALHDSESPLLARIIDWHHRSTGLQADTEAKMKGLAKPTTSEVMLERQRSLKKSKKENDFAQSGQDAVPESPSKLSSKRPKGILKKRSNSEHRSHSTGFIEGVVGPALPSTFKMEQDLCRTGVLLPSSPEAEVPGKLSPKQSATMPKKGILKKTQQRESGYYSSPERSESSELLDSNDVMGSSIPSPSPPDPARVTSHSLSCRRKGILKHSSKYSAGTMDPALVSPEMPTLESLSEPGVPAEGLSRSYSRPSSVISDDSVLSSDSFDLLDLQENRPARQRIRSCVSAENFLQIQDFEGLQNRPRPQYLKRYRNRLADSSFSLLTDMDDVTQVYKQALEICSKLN
The test is described as follows: Inhibition of NUAK1 assessed as residual activity at 1 uM.

For test [14], the target named is Mitogen-activated protein kinase 9 (Homo sapiens) (UniProt P45984). The test is described as follows: Inhibition of JNK2 assessed as residual activity at 1 uM. In short, it runs like this:
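Radioactivity-based enzymatic activity assay of the named kinase, run as part of a 131-kinase specificity panel at the National Centre for Protein Kinase Profiling (Dundee). Residual activity was read at the stated single inhibitor concentration.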

For test [15], the target named is Bone morphogenetic protein receptor type-1A (Homo sapiens) (UniProt P36894). The test is described as follows: Inhibition of BMPR1A assessed as residual activity at 10 uM relative to control.
Chain of Bone morphogenetic protein receptor type-1A (Homo sapiens) (P36894 whole entry): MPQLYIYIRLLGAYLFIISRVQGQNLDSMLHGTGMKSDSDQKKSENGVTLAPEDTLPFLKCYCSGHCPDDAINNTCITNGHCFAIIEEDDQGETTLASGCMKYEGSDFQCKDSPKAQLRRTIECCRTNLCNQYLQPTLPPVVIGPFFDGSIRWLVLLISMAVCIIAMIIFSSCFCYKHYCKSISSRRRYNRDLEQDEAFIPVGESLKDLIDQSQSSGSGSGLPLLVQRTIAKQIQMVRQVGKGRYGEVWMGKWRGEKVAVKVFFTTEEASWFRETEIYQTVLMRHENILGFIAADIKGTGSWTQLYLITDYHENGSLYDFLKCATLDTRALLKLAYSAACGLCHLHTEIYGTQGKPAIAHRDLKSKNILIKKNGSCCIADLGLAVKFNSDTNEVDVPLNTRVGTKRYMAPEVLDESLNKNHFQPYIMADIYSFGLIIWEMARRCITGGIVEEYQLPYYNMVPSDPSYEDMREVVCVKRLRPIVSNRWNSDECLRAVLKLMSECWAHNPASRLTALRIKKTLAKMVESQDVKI
Test [16] addresses Insulin receptor-related protein (Homo sapiens) (UniProt P14616). The test is described as follows: Inhibition of INSRR assessed as residual activity at 10 uM relative to control.
In test [17] the target is Ribosomal protein S6 kinase alpha-1 (Homo sapiens) (UniProt Q15418). The test is described as follows: Inhibition of RSK1 assessed as residual activity at 1 uM.
Test [18] addresses Casein kinase I isoform alpha (Homo sapiens) (UniProt P48729). The test is described as follows: Inhibition of CSNK1A1 assessed as residual activity at 10 uM relative to control. An outline of the steps: as §1
Test [19] addresses Casein kinase I isoform gamma-3 (Homo sapiens) (UniProt Q9Y6M4). In words: Inhibition of CSNK1G3 assessed as residual activity at 10 uM relative to control. An outline of the steps: as §1
Test [20] deals with Mitogen-activated protein kinase 14 (Homo sapiens) (UniProt Q16539). The test is described as follows: Inhibition of p38a MAPK assessed as residual activity at 1 uM.
Test [21] deals with Leucine-rich repeat serine/threonine-protein kinase 2 (Homo sapiens) (UniProt Q5S007). To be noted: HEK293, 0.3 to 1 uM.
The next test relates to Mus musculus. The test is described as follows: Inhibition of LRRK2 in mouse assessed as inhibition of Ser910 autophosphorylation in brain at 100 mg/kg, ip by immunoblot method. It is filed as functional, organism-based. Also on record: dose 100 mg/kg.
The target in test [22] is Homeodomain-interacting protein kinase 4 (Homo sapiens) (UniProt Q8NE63). The test is described as follows: Inhibition of HIPK4 assessed as residual activity at 10 uM relative to control.
Chain of Homeodomain-interacting protein kinase 4 (Homo sapiens) (Q8NE63 whole entry): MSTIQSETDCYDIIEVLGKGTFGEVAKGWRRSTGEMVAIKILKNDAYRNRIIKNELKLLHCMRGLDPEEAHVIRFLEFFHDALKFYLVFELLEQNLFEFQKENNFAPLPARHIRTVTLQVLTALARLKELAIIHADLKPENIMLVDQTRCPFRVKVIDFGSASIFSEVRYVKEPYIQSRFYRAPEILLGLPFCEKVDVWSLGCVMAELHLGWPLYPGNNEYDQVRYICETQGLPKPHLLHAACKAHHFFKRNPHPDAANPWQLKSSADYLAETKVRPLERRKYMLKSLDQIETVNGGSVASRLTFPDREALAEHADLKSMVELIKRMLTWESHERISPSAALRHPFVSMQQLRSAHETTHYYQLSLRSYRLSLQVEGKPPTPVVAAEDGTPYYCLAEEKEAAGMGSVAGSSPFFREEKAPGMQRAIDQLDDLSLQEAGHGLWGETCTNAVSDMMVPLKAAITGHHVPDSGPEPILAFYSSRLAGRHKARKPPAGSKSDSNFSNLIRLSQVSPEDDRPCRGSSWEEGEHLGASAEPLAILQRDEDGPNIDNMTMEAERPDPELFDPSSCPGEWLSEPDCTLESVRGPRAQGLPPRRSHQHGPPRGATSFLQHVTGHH

Activity calls are given as the source filed them. The rule behind the calls is not given here.

Chain of Ephrin type-A receptor 3 (Homo sapiens) (P29320 whole entry): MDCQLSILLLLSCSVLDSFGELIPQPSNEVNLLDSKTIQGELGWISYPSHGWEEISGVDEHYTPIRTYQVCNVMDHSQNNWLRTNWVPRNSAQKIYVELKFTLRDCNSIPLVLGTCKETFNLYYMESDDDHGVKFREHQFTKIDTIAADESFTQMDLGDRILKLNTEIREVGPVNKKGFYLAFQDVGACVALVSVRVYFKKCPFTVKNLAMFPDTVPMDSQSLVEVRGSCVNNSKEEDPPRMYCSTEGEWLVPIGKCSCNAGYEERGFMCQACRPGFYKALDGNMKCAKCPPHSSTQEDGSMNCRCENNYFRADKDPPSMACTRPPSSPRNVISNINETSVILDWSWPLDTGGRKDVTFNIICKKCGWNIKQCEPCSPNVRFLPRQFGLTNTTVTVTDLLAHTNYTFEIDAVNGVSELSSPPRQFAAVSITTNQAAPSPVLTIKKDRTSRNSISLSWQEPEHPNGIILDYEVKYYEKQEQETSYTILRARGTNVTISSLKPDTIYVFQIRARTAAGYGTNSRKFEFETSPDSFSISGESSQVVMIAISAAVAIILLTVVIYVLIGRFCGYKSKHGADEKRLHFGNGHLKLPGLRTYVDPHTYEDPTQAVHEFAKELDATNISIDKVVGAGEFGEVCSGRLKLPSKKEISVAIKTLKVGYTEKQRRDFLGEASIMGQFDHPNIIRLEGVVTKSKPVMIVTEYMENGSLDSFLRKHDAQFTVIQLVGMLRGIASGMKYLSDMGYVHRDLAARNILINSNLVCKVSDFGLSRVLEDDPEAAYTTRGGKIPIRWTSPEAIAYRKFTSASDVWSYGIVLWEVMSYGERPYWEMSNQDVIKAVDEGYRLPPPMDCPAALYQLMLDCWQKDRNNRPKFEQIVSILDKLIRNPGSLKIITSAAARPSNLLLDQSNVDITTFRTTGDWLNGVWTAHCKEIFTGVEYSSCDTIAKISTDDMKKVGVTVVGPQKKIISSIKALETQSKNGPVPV

Take `O=C(Nc1cccnc1)c1cc(-c2ccnc(F)c2)ccc1OCc1ccccc1`: the Activity in test [1] worked out at 101%; in test [2], 65%; in test [3], 77%; in test [4], 59%; in [5], 19%; in test [6] it was 73%. Moreover, the Activity in test [7] was 32%; in test [8], 46%; in test [9], 61%; in [10] it was 104%; in test [11] it was 44%; in test [12], 61%. The Activity in test [13] turned out to be 71%; in test [14], 107%; in test [15] it was 41%; in test [16], 71%; in [17], 69%; in test [18] it was 60%. In addition, the Activity came to 26% in test [19], 101% in [20] and 80% in test [22]. Further, the inhibition result in test [21] was “Active”. Further, the inhibition entry with Mus musculus was “inactive”.
